RAM inhibit: blocks the yeast RAM network. S. cerevisiae dse1pr::URA3 reporter, 5-FOA growth OD615, 2 d; analog-sensitive cbk1-as2 kinase mutant strain. inhibition, % at 50 µM. AID 868. 1.8% of 190,000 active;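 active means inhibition above a set limit, 3 SD over mean compound inhibition, cut at about 8.4% in these data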;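 further: 0% = DMSO-only wells with no growth and 100% = 10 µM 1-NA-PP1 full growth; inhibition rescues growth on 5-FOA so higher OD means more RAM inhibition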
Yeast lifespan up: extends the lifespan of yeast; S. cerevisiae growth with nicotinamide, OD615; deaD strain in restrictive glucose medium; inhibition of the nicotinamide effect, % at 10 µM; 0.68% of 130,000 active; AID 775;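 active means inhibition above a set limit, placed 3 SD over the median of all compounds, cut at about 26% in these data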;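 further: 0% = nicotinamide-treated wells and 100% = cells grown without nicotinamide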
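System: DeaD-strain S. cerevisiae / Buffer or medium: CSMM-D, restrictive glucose (dextrose) synthetic minimal medium / Probe or stimulus: nicotinamide, 1.5 mM, co-present with compound / Compound: one concentration, 10 µM, DMSO 0.25% / Incubation: 48 h compound exposure at 30 °C, humidified / Technique: optical density (absorbance) at 615 nm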
Yeast growth inh: reduces growth of yeast BB579 in restrictive medium. S. cerevisiae BB579 growth, OD615, 48 h. inhibition, % at 10 µM. 0.51% of 140,000 active;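 active means inhibition above a set limit, 3 SD over the mean compound inhibition, cut at about 44% in these data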
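Test system: S. cerevisiae DeaD strain BB579 yeast; Medium: restrictive CSMM-D medium; Compound: one dose, 10 µM compound with 0.25% DMSO; Incubation: 4 h cell preincubation, 48 h compound exposure, 30 °C humidified; Signal: OD at 615 nm; Benchmarks: amphotericin B at 10 µg/mL as positive control.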
Measles CPE: protection of cells from measles virus | Measles virus-infected cells, CPE protection, absorbance | 1.5% of 140,000 active | protection (pct of control), % at 4 µM; in the data active means protection mostly above about 24%, no sharp cut-off; inactive means mostly below about 26%
WT yeast gro inh: growth inhibition of WT yeast, mitochondrial fusion screen; 2.1% of 190,000 active; mitochondrial fusion phenotypic screen, WT strain; inhibition, % at 10 µM; in the data active means inhibition above about 58%; tested in S. cerevisiae
DAT uptake mod: changed human dopamine transporter uptake under cocaine IC80; Q01959; LLC-PK1 hDAT cells, [14C]-dopamine uptake with cocaine IC80; actives deviate in either direction; B-score at 10 µM; 1.3% of 110,000 active; AID 449768;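 active means Z score or B-score, a plate-position-corrected score, falls beyond the plate's 99.7% confidence bounds, in either direction; inactive means both scores lie inside the 99.7% bounds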;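 further: scored against the spread of the other compound wells on the same plate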
Target sequence (Q01959 whole entry, looked up): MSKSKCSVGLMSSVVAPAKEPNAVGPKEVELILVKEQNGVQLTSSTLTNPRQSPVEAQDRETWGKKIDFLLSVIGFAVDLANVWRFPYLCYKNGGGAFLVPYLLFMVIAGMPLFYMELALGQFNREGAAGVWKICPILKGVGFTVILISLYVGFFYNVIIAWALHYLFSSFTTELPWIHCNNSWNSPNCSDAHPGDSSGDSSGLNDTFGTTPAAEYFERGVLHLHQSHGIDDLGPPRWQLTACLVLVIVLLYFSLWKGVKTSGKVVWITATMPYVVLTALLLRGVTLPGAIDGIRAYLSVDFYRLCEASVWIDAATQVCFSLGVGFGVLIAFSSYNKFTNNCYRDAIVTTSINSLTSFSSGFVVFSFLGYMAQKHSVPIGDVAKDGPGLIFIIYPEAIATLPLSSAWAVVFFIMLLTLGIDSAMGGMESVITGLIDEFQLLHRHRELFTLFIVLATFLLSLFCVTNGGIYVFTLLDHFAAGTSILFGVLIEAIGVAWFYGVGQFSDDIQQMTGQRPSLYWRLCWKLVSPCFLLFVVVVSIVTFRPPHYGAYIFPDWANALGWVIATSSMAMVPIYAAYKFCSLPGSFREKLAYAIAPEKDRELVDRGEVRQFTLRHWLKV
The depositor's hits bear a star; . = no result shown; + = active, no number. Compounds with a hit are over-represented: about 6.1% of the library has one in this group of screens.

SMILES	RAM inhibit	Yeast lifespan up	Yeast growth inh	Measles CPE	WT yeast gro inh	DAT uptake mod
[O-]/[N+](=C\c1ccc(OC(F)F)cc1)c1ccccc1	1	-6	-29	42*	4	1.2
COC(=O)C1=C(C)N(Cc2ccco2)C(=O)/C1=C\c1ccc([N+](=O)[O-])cc1	10.0*	.	.	.	7	.
[N-]=[N+]=CC(=O)c1ccnc(C(=O)C=[N+]=[N-])c1	1	-7	-38	0	-1	0.034
Cc1ccc(C2CC(=O)C=C(Nc3ccc(Cl)cc3)C2)cc1 (stereo unspecified)	3	4	-20	5	-2	.
Cc1ccc(NC(=O)CSc2nnc(Cc3cccn3C)n2-c2ccc(F)cc2)c(C)c1	5	-4	-10	6	-6	-0.97
FC(F)(Cl)c1nnc2ccc(Cl)nn12	2	.	.	.	-1	.
COC(=O)NCC12CC3CC(C1)CC(CNC(=O)OC)(C3)C2	1	37*	-38	14	4	-1.2
S=C(NCCSCc1ccc(Cl)cc1Cl)Nc1ccccc1	4	-5	-5	3	80*	0.11
O=c1c(N=Nc2ccc(O)cc2)c(-c2ccccc2)[nH]n1-c1ccc([N+](=O)[O-])cc1	3	.	.	.	19	.
Cc1cccc(C)c1NC(=O)C1CCCCN1C (stereo unspecified)	3	0	-32	21	16	0.033
CCN1/C(=C/c2ccc3cc(C)ccc3[n+]2CC)Sc2cc(C)c(C)cc21	1	.	.	.	92*	.
COc1ccc(N2C(=O)CSC23C(=O)N2c4c(cccc43)C(C)=CC2(C)C)cc1 (stereo unspecified)	0	5	-34	15	40	0.25
CCCc1ccc(OC(=O)c2ccc(O)cc2Cl)cc1	1	.	.	.	71	.
O=C(O)CCc1ccc(-c2cccs2)n1CCc1ccccc1	9.5*	.	.	.	-1	.
O=C(CS(=O)(=O)c1cn(Cc2ccc(F)cc2)c2ccccc12)N1CCOCC1	1	.	.	.	9	-0.58
Cc1ccc(N2NC(C)(c3cccs3)NC2=S)cc1 (stereo unspecified)	-1	-10	98*	26	42	.
CCOC(=O)c1ccc2c(c1)n(CCO)c(C)[n+]2CC	1	71*	8	11	-1	-0.35
CSc1ccc(/C=N/NC(=O)CNc2ccc3ccccc3c2)cc1	2	-1	-68	2	65*	.
Cc1cccc(N2C(=O)C(Oc3ccc(Cl)cc3Cl)C2C=O)c1C (stereo unspecified)	4	51*	-27	12	75*	.
O=S(=O)(Nc1ccc(O)c(Sc2nc3ccccc3s2)c1)c1cccc2ccccc12	6	9	-38	15	69*	.
COc1cc(/C=C2\SC(=O)N(CCN)C2=O)ccc1OS(=O)(=O)c1cc(C)ccc1C	8.5*	.	.	.	59	.
O=C(CN1CCN(c2ccccn2)CC1)N(c1ccccc1)c1ccc2ccccc2c1	0	0	-44	5	63*	0.75
Cc1ccc(Oc2c(C(N)=O)cc([N+](=O)[O-])cc2[N+](=O)[O-])cc1	1	-1	7	5	16	.
Cc1cc(C)cc(NC(=O)CN2CCN(CCN=CC3=C(O)CC(c4ccc(Cl)cc4)CC3=O)CC2)c1 (stereo unspecified)	1	.	.	.	9	.
Nc1ccc2nc(CN3CCOCC3)[nH]c2c1	-1	6	-39	7	66*	.
SMILES	RAM inhibit	Yeast lifespan up	Yeast growth inh	Measles CPE	WT yeast gro inh	DAT uptake mod
CC(=O)Nc1ccc2nc(NC(=O)COc3ccccc3Cl)sc2c1	9.9*	.	.	.	0	.
CS(=O)(=O)N1CCc2cc(C(=O)N3CCOCC3)ccc21	1	-20	-25	11	82*	0.07
O=C(NCCCCO)c1ccc2c3c(cccc13)CC2	2	.	.	.	3	.
COc1ccc(OC)c(NC(=O)[C@@H]2CCCN2C(=O)c2cccs2)c1	-1	5	-42	5	5	.
Cc1ccc(S(=O)(=O)N(CC(=O)NCc2ccco2)Cc2ccccc2F)cc1	1	3	-50	11	-6	-0.63
CC[n+]1c(/C=C2\Sc3ccccc3N2C)ccc2cccc(C)c21	-1	.	.	.	64	.
O=C(Nc1ccc(N2CCCC2)c(Cl)c1)c1ccco1	3	.	-52	8	10	0.42
c1csc(CNc2nc(-c3cccs3)nc3ccccc23)c1	2	.	.	.	79*	.
Cc1cccc(CC(=O)N2CCC(N3CCC(C(=O)N4CCOCC4)CC3)CC2)c1	0	.	.	.	9	.
COc1cccc(-c2nnc(SCN3C(=O)c4ccccc4C3=O)n2C)c1	2	12	-66	11	18	.
O=[N+]([O-])c1cc(/C=N/O)ccc1Oc1cccc(Cl)c1	-2	.	.	.	72*	.
O=C(Cn1cc([N+](=O)[O-])cn1)NCc1cc2ccccc2[nH]1	0	0	-18	35	-11	.
COc1ccnc(Oc2ccccc2)c1C(N)=O	0	.	.	.	-5	.
COc1ccc(NC(=O)CNc2ccc(C#N)cc2)cc1	4	.	.	.	-1	.
CC(CCc1ccccc1)NC(=O)C1CCCN(c2nnc(-n3cccc3)s2)C1 (stereo unspecified)	2	2	-23	35*	0	-0.69
O=C1C=C(Nc2ccc(Cl)cc2)CC(c2ccc(Cl)cc2)C1 (stereo unspecified)	-2	-15	-6	11	68*	-0.87
Cc1ccc2sc(N(CCCN(C)C)C(=O)c3nc4ccccc4s3)nc2c1C	3	.	.	.	59*	.
O=C(CSc1cccc[n+]1[O-])Nc1ccc2c(c1)OCCO2	1	.	.	.	-13	.
O=C(Nc1ccc(N2CCCCC2)c(Cl)c1)c1ncn[nH]1	2	-4	-6	4	-8	0.1
Cc1ccc2[nH]c(=O)c(C(c3nnnn3CC3CCCO3)N3CCOCC3)cc2c1 (stereo unspecified)	0	-5	-41	20	2	-0.097
O=c1cc(-c2ccccc2)[nH]n1-c1ccc([N+](=O)[O-])cc1	3	-6	-63	8	.	-2.5*
C=CCN(C(=O)CNC(=O)c1ccco1)C(C(=O)NC1CCCCC1)c1ccccc1 (stereo unspecified)	9.2*	-19	-22	5	-6	0.049
CCC/C(O)=C1\C(=O)CCCC1=NCCc1c(C)[nH]c2ccc(OC)cc12	3	.	.	.	-6	.

High-throughput results deposited in PubChem BioAssay by several laboratories.
